In ChEMBL document CHEMBL1158766, “Sesquiterpenoids from Saussurea laniceps” (2005):

Key:
[1] = Inhibition of concanavalin A-induced mouse T cell proliferation assessed as [3H]TdR incorporation at 0.1 uM; type: functional
In short: (§1)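 Mouse spleen cells (4 × 10^6/well) were stimulated with ConA at 5 µg/mL alongside compound at 1 × 10^-7 to 1 × 10^-4 M, then cultured for 48 h at 37 °C in 5% CO2. [3H]TdR (0.25 µCi/well) was added for the final 6 h, and uptake was read by liquid scintillation counting. Counts are means ± SD from three independent experiments, compared with controls by Student t-test.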

[2] = Inhibition of concanavalin A-induced mouse T cell proliferation assessed as [3H]TdR incorporation at 1 uM; type: functional; in short: as §1
[3] = Inhibition of concanavalin A-induced mouse T cell proliferation assessed as [3H]TdR incorporation at 10 uM; type: functional; in short: as §1
[4] = Inhibition of concanavalin A-induced mouse T cell proliferation assessed as [3H]TdR incorporation at 100 uM; type: functional; in short: as §1
[5] = Inhibition of lipopolysaccharide-induced mouse B cell proliferation assessed as [3H]TdR incorporation at 1 uM
[6] = Inhibition of lipopolysaccharide-induced mouse B cell proliferation assessed as [3H]TdR incorporation at 10 uM
[7] = Inhibition of lipopolysaccharide-induced mouse B cell proliferation assessed as [3H]TdR incorporation at 0.1 uM
[8] = Inhibition of lipopolysaccharide-induced mouse B cell proliferation assessed as [3H]TdR incorporation at 100 uM

SMILES | Activity [1] [cpm] | Activity [2] [cpm] | Activity [3] [cpm] | Activity [4] [cpm] | Activity [5] [cpm] | Activity [6] [cpm] | Activity [7] [cpm] | Activity [8] [cpm]
C=C(C)C(=O)O[C@H]1CC(=C)[C@@H]2C[C@@H](O)C(=C)[C@@H]2[C@H]2OC(=O)[C@@H](C)[C@@H]21 | 33800 | 36100 | 30600 | 40 | 31100 | 20600 | 34800 | 80
C=C1C[C@H](O)C[C@]2(C)CC[C@@](O)(C(=C)CO)C[C@@H]12 | 39800 | 31500 | 28300 | 12100 | 33600 | 30.8 | 36100 | 17200
C=C(CO)C(=O)O[C@H]1CC(=C)[C@@H]2C[C@@H](O)C(=C)[C@@H]2[C@H]2OC(=O)[C@@H](C)[C@@H]21 | 46300 | 43800 | 13400 | 30 | 29800 | 34900 | 24300 | 30
